From ChEMBL document CHEMBL4359893, “Synthesis, structure-activity relationship and trypanocidal activity of pyrazole-imidazoline and new pyrazole-tetrahydropyrimidine hybrids as promising chemotherapeutic agents for Chagas disease” (Eur J Med Chem, 2019)

Experiments:
[1] = Selectivity index, ratio of CC50 for African green monkey Vero cells to IC50 for Trypanosoma cruzi Y strain bloodstream trypomastigotes isolated from infected Swiss webster mouse cardiac cells; assay type: toxicity; settings: read-out: Ratio CC50/IC50
[2] = Cytotoxicity against mouse cardiomyocytes infected with intracellular amastigote stage of Trypanosoma cruzi Y strain assessed as reduction in cardiomyocyte viability after 72 hrs by Celltiter-Glo assay; assay type: cell-based, Cardiac Muscle Cell
Outline: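 Primary heart muscle cells from 18-day mouse fetuses, dissociated with trypsin/collagenase II, grown in DMEM with 7% FBS, 2% chicken embryo extract, 1 mM L-glutamine, antibiotics, 37 °C, 5% CO₂. Plated at 5 × 10⁴ cells/well and treated 72 h. Viability read by ATP luminescence. CC50 from linear regression; DMSO ≤1% control; at least three independent assays in duplicate.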

[3] = system: Trypanosoma cruzi; assay: Potency index, ratio of compound IC90 to benznidazole IC90 for Trypanocidal activity against intracellular amastigote stage of luciferase expressing Trypanosoma cruzi Dm28c infected in Vero cells; assay type: functional
[4] = Selectivity index, ratio of CC50 for mouse cardiomyocyte infected with intracellular amastigote stage of Trypanosoma cruzi Y strain to IC50 for amastigote stage of Trypanosoma cruzi Y strain; assay type: toxicity, cell-based; settings: read-out: Ratio CC50/IC50
[5] = Selectivity index, ratio of CC50 for African green monkey Vero cells to IC50 for intracellular amastigote stage of luciferase expressing Trypanosoma cruzi Dm28c infected in Vero cells; assay type: toxicity, cell-based; settings: read-out: Ratio CC50/IC50
[6] = biological target: T1, Cruzipain (Trypanosoma cruzi, UniProt P25779); assay: Inhibition of Trypanosoma cruzi cruzipain assessed as reduction in enzymatic activity using Z-FR-AMC fluorogenic peptide substrate incubated for 45 mins by spectrophotometry analysis
T1 sequence (P25779 whole entry): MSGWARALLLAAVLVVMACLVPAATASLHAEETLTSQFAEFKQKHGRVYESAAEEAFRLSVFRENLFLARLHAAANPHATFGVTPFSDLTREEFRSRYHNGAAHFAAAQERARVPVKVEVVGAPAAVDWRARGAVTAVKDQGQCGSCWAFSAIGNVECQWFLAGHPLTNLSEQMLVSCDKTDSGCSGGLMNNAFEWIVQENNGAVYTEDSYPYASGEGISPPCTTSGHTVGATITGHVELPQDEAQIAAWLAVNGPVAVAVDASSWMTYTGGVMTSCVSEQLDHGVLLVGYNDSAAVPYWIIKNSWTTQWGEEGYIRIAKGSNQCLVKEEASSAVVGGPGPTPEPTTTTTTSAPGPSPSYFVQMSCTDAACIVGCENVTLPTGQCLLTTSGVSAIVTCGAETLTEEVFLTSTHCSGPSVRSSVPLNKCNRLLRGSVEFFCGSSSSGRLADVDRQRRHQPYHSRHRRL
Outline: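 Soluble trypomastigote protein extract (lysis in Tris pH 8.0/NaCl/glycerol/Triton X-100, 25,000 g supernatant) used as enzyme source. Incubated with 30 µM Z-FR-AMC in 10 mM sodium acetate pH 5.0 with 1 mM DTT, co-incubated with inhibitor concentrations, 45 min at 37 °C. AMC release read by fluorescence. Substrate self-degradation and DMSO ≤1% controls.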

[7] = system: Trypanosoma cruzi; assay: Trypanocidal activity against Trypanosoma cruzi Y strain bloodstream trypomastigotes isolated from infected Swiss webster mouse cardiac cells assessed as reduction in parasite viability after 24 hrs by Celltiter-Glo assay; assay type: functional, organism-based
Outline: (§1)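 Trypomastigotes at 1 × 10⁶ parasites/well treated 24 h at 37 °C with 0.41–100 µM compound. Y strain viability read by ATP luminescence (CellTiter-Glo); Dm28c-Luc viability read by luciferase activity. IC50/IC90 by linear regression. Benznidazole positive and DMSO ≤1% negative controls.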

[8] = biological target: Cruzipain (Trypanosoma cruzi) (UniProt P25779); assay: Potency index, ratio of compound IC50 to E-64 IC50 for inhibition of Trypanosoma cruzi cruzipain
Sequence of Cruzipain (Trypanosoma cruzi) (P25779 123-467 limits assumed): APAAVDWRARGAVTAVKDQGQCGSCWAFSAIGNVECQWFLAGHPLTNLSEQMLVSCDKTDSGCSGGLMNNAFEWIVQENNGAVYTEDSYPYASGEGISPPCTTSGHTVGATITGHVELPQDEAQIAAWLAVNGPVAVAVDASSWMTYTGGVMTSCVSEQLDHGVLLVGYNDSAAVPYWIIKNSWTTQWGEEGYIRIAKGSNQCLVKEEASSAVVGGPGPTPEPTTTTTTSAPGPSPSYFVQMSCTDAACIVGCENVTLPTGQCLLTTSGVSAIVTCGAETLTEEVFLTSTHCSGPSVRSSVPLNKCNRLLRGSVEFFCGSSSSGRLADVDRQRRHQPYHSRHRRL

[9] = Cytotoxicity against African green monkey Vero cells assessed as reduction in cell viability by measuring ATP level after 72 hrs by Celltiter-Glo assay; assay type: cell-based; settings: chlorocebus sabaeus
Outline: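 Vero cells seeded at 1.5 × 10⁴ cells/well, exposed 24 h later to 1.95–500 µM compound for 72 h at 37 °C. Viability read as ATP luminescence (CellTiter-Glo). DMSO ≤1% as control. CC50 from linear regression; at least three independent assays in duplicate.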

[10] = Selectivity index, ratio of CC50 for African green monkey Vero cells to IC50 for luciferase expressing Trypanosoma cruzi Dm28c trypomastigotes isolated from infected Vero cells; assay type: toxicity; settings: read-out: Ratio CC50/IC50
[11] = system: Trypanosoma cruzi; assay: Trypanocidal activity against intracellular amastigote stage of Trypanosoma cruzi Y strain infected in Swiss webster cardiac cells assessed as reduction in parasite viability
[12] = system: Trypanosoma cruzi; assay: Trypanocidal activity against intracellular amastigote stage of luciferase expressing Trypanosoma cruzi Dm28c infected in Vero cells assessed as reduction in parasite viability after 72 hrs in presence of luciferin by luciferase luminescence analysis
[13] = system: Trypanosoma cruzi; assay: Trypanocidal activity against luciferase expressing Trypanosoma cruzi Dm28c trypomastigotes isolated from infected Vero cells assessed as reduction in parasite viability after 24 hrs by luciferase-luminescence assay; assay type: functional, organism-based; outline: as §1
[14] = biological target: T1, Cruzipain; assay: Irreversible inhibition of Trypanosoma cruzi cruzipain

## Nc1c(C2=NCCN2)cnn1-c1ccc(Cl)c(Cl)c1
[1]
  selectivity ratio: 8.6
[2]
  CC50 at 72 h: 412 µM
[3]
  Ratio: 4.4
[4]
  selectivity ratio: 32.4
[5]
  selectivity ratio: 17.9
[6]
  IC50: 180 µM
[7]
  IC50: 28.3 µM
  IC90: > 100 µM
[8]
  Ratio IC50: 60
[9]
  CC50 at 72 h: 244 µM
[10]
  selectivity ratio: 23.3
[11]
  IC50: 12.7 µM
[12]
  IC50: 13.6 µM
  IC90: 30.5 µM
[13]
  IC50: 10.5 µM
  IC90: 29 µM

## CC(C)C[C@H](NC(=O)[C@@H]1O[C@H]1C(=O)O)C(=O)NCCCCN=C(N)N
[14]
  IC50: 3 µM

## Nc1c(C2=NCCN2)cnn1-c1ccccc1
[5]
  selectivity ratio: > 5.9
[7]
  IC50: > 100 µM
  IC90: > 100 µM
[9]
  CC50 at 72 h: > 500 µM
[12]
  IC50: 84.2 µM
  IC90: > 100 µM
[13]
  IC50: > 100 µM
  IC90: > 100 µM

## Nc1c(C2=NCCN2)cnn1-c1ccc(Br)cc1
[1]
  selectivity ratio: > 9.5
[5]
  selectivity ratio: > 5.9
[7]
  IC50: 52.3 µM
  IC90: > 100 µM
[9]
  CC50 at 72 h: > 500 µM
[12]
  IC50: 84.2 µM
  IC90: > 100 µM
[13]
  IC50: > 100 µM
  IC90: > 100 µM

## COc1ccc(-n2ncc(C3=NCCN3)c2N)cc1
[5]
  selectivity ratio: > 7.9
[7]
  IC50: > 100 µM
  IC90: > 100 µM
[9]
  CC50 at 72 h: > 500 µM
[12]
  IC50: 63.4 µM
  IC90: > 100 µM
[13]
  IC50: > 100 µM
  IC90: > 100 µM

## Nc1c(C2=NCCCN2)cnn1-c1ccc(Cl)cc1
[7]
  IC50: > 100 µM
  IC90: > 100 µM
[9]
  CC50 at 72 h: > 500 µM
[12]
  IC50: > 100 µM
  IC90: > 100 µM
[13]
  IC50: > 100 µM
  IC90: > 100 µM

## COc1ccc(-n2ncc(C3=NCCCN3)c2N)cc1
[7]
  IC50: > 100 µM
  IC90: > 100 µM
[9]
  CC50 at 72 h: > 500 µM
[12]
  IC50: > 100 µM
  IC90: > 100 µM
[13]
  IC50: > 100 µM
  IC90: > 100 µM

## Nc1c(C2=NCCCN2)cnn1-c1ccccc1
[7]
  IC50: > 100 µM
  IC90: > 100 µM
[9]
  CC50 at 72 h: > 500 µM
[12]
  IC50: > 100 µM
  IC90: > 100 µM
[13]
  IC50: > 100 µM
  IC90: > 100 µM

## Nc1c(C2=NCCN2)cnn1-c1cccc(Cl)c1
[1]
  selectivity ratio: > 15.9
[5]
  selectivity ratio: > 24.3
[7]
  IC50: 31.3 µM
  IC90: > 100 µM
[9]
  CC50 at 72 h: > 500 µM
[10]
  selectivity ratio: 9.4
[12]
  IC50: 20.6 µM
  IC90: 55 µM
[13]
  IC50: 53.3 µM
  IC90: 81.1 µM

## Nc1c(C2=NCCN2)cnn1-c1cc(Cl)cc(Cl)c1
[1]
  selectivity ratio: 8.3
[2]
  CC50 at 72 h: 379 µM
[3]
  Ratio: 4.4
[4]
  selectivity ratio: 30.3
[5]
  selectivity ratio: 15.6
[6]
  IC50: 24 µM
[7]
  IC50: 30.9 µM
  IC90: > 100 µM
[8]
  Ratio IC50: 8
[9]
  CC50 at 72 h: 257 µM
[10]
  selectivity ratio: 27.1
[11]
  IC50: 12.5 µM
[12]
  IC50: 16.5 µM
  IC90: 29.9 µM
[13]
  IC50: 9.5 µM
  IC90: 28.9 µM

## Nc1c(C2=NCCCN2)cnn1-c1cc(Cl)cc(Cl)c1
[7]
  IC50: > 100 µM
  IC90: > 100 µM
[9]
  CC50 at 72 h: > 500 µM
[12]
  IC50: > 100 µM
  IC90: > 100 µM
[13]
  IC50: > 100 µM
  IC90: > 100 µM

## Nc1c(C2=NCCCN2)cnn1-c1ccc(Cl)c(Cl)c1
[7]
  IC50: > 100 µM
  IC90: > 100 µM
[9]
  CC50 at 72 h: > 500 µM
[12]
  IC50: > 100 µM
  IC90: > 100 µM
[13]
  IC50: > 100 µM
  IC90: > 100 µM

## Nc1c(C2=NCCN2)cnn1-c1ccc(Cl)cc1
[1]
  selectivity ratio: > 5.9
[7]
  IC50: 84.2 µM
  IC90: > 100 µM
[9]
  CC50 at 72 h: > 500 µM
[10]
  selectivity ratio: > 6.3
[12]
  IC50: > 100 µM
  IC90: > 100 µM
[13]
  IC50: 78.9 µM
  IC90: > 100 µM

## Nc1c(C2=NCCCN2)cnn1-c1cccc(Br)c1
[7]
  IC50: > 100 µM
  IC90: > 100 µM
[9]
  CC50 at 72 h: > 500 µM
[12]
  IC50: > 100 µM
  IC90: > 100 µM
[13]
  IC50: > 100 µM
  IC90: > 100 µM

## Nc1c(C2=NCCN2)cnn1-c1cccc(Br)c1
[1]
  selectivity ratio: 12.7
[5]
  selectivity ratio: 5.2
[7]
  IC50: 27.7 µM
  IC90: > 100 µM
[9]
  CC50 at 72 h: 352 µM
[12]
  IC50: 67.4 µM
  IC90: > 100 µM
[13]
  IC50: > 100 µM
  IC90: > 100 µM

## Nc1c(C2=NCCCN2)cnn1-c1cccc(Cl)c1
[7]
  IC50: > 100 µM
  IC90: > 100 µM
[9]
  CC50 at 72 h: > 500 µM
[12]
  IC50: > 100 µM
  IC90: > 100 µM
[13]
  IC50: > 100 µM
  IC90: > 100 µM

## Nc1c(C2=NCCCN2)cnn1-c1ccc(Br)cc1
[7]
  IC50: > 100 µM
  IC90: > 100 µM
[9]
  CC50 at 72 h: > 500 µM
[12]
  IC50: > 100 µM
  IC90: > 100 µM
[13]
  IC50: > 100 µM
  IC90: > 100 µM

## O=C(Cn1ccnc1[N+](=O)[O-])NCc1ccccc1 [BENZNIDAZOLE]
[1]
  selectivity ratio: > 21.4
[2]
  CC50 at 72 h: > 500 µM
[4]
  selectivity ratio: > 555
[5]
  selectivity ratio: > 263
[7]
  IC50: 23.3 µM
  IC90: > 100 µM
[9]
  CC50 at 72 h: > 500 µM
[10]
  selectivity ratio: > 26.3
[11]
  IC50: 0.9 µM
[12]
  IC50: 1.9 µM
  IC90: 6.9 µM
[13]
  IC50: 19.1 µM
  IC90: 94.1 µM

## Nc1c(C2=NCCCN2)cnn1-c1ccc(F)cc1
[7]
  IC50: > 100 µM
  IC90: > 100 µM
[9]
  CC50 at 72 h: > 500 µM
[12]
  IC50: > 100 µM
  IC90: > 100 µM
[13]
  IC50: > 100 µM
  IC90: > 100 µM

## Nc1c(C2=NCCN2)cnn1-c1ccc(F)cc1
[7]
  IC50: > 100 µM
  IC90: > 100 µM
[9]
  CC50 at 72 h: > 500 µM
[12]
  IC50: > 100 µM
  IC90: > 100 µM
[13]
  IC50: > 100 µM
  IC90: > 100 µM
